Measurements as given in ChEMBL document CHEMBL1137611, “Toward potent ghrelin receptor ligands based on trisubstituted 1,2,4-triazole structure. 2. Synthesis and pharmacological in vitro and in vivo evaluations” (J Med Chem, 2007).

Columns and labels:
[1] = target: T1, Growth hormone secretagogue receptor type 1 (Homo sapiens, UniProt Q92847); test: Activity at human GHS1a receptor expressed in CHO cells assessed as accumulation of intracellular calcium level at 10 uM relative to ghrelin; type: functional, cell-based
T1 sequence (Q92847 whole entry): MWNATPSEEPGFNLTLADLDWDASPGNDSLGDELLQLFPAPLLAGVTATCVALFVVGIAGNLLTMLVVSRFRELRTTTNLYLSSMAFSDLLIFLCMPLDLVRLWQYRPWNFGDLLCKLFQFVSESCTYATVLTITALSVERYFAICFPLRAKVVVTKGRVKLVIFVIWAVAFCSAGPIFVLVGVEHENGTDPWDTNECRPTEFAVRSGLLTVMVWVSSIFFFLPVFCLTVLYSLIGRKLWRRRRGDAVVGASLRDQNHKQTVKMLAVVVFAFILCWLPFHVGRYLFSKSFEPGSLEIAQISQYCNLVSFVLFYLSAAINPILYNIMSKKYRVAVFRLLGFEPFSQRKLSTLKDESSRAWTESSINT
In short: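 CHO cells transiently electroporated with hGHS-R1a, loaded 24 h later with 1 μM Fluo-4AM (1 h, 37 °C, dark), then de-esterified 30 min at room temperature. Fluorescence (ex 485/em 525 nm) recorded over 60 s, compound at 10 μM added at 15 s. Triplicates, at least two independent experiments. Response expressed as percent of maximum with 0.1 μM ghrelin.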

[2] = target: T1, Growth hormone secretagogue receptor type 1; test: Agonist activity at human GHS1a receptor expressed in CHO cells assessed as accumulation of intracellular calcium level; type: functional, cell-based
In short: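 Fluo-4AM calcium assay in CHO cells transiently expressing hGHS-R1a. Fluorescence recorded at ex 485/em 525 nm over 60 s after automated addition of increasing agonist concentrations. EC50 taken from the dose-response curve.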

[3] = target: T1, Growth hormone secretagogue receptor type 1; test: Displacement of [125I]His9-ghrelin from human cloned GHS1a receptor expressed in LLC PK1 cells; type: cell-based
[4] = target: T1, Growth hormone secretagogue receptor type 1; test: Antagonist activity at human GHS1a receptor expressed in CHO cells assessed as accumulation of intracellular calcium level; type: functional, cell-based
Rattus norvegicus [5] = species on record: Rattus norvegicus; test: Effect on cumulative food intake per 100 g body weight of Sprague-Dawley rat at 160 ug after 2 hrs; type: functional
In short: (§1)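 Young-adult male rats (125–150 g), singly housed, acclimated 1 week and trained daily for a further week. Test compound given sc at 160 μg/kg mid-morning, then returned to cages with a known amount of chow. Cumulative intake recorded at 2 or 6 h as g food/100 g body weight.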

Rattus norvegicus [6] = species on record: Rattus norvegicus; test: Inhibition of hexarelin-stimulated cumulative food intake per 100 g body weight of Sprague-Dawley rat at 160 ug after 2 hrs; type: functional
In short: (§2)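 Young-adult male rats (125–150 g), singly housed, acclimated and trained. Compound given sc at time −10 min (0, 20, 80, 160 or 320 μg/kg), then hexarelin 80 μg/kg sc at time 0. Rats returned to home cages with a known amount of chow. Cumulative intake recorded as g food/100 g body weight at 2 h and 6 h.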

Rattus norvegicus [7] = species on record: Rattus norvegicus; test: Effect on cumulative food intake per 100 g body weight of Sprague-Dawley rat at 160 ug after 6 hrs; type: functional; in short: as §1
Rattus norvegicus [8] = species on record: Rattus norvegicus; test: Inhibition of hexarelin-stimulated cumulative food intake per 100 g body weight of Sprague-Dawley rat at 160 ug after 6 hrs; type: functional; in short: as §2
Rattus norvegicus [9] = test: Inhibition of hexarelin-stimulated cumulative food intake per 100 g body weight of Sprague-Dawley rat at 20 ug/kg; type: functional; in short: as §2
Rattus norvegicus [10] = test: Inhibition of hexarelin-stimulated cumulative food intake per 100 g body weight of Sprague-Dawley rat at 80 ug/kg; type: functional; in short: as §2
Rattus norvegicus [11] = test: Inhibition of hexarelin-stimulated cumulative food intake per 100 g body weight of Sprague-Dawley rat at 320 ug/kg; type: functional; in short: as §2
Rattus norvegicus [12] = test: Inhibition of growth hormone secretion in infant Sprague-Dawley rat at 160 ug/kg, sc; type: functional
In short: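 Male 10-day-old pups (~25 g), separated from dams 1 h before testing, groups of eight. Dosed sc with vehicle (DMSO, final 1:300), compound 160 μg/kg, or compound 10 min before hexarelin 80 μg/kg sc. Decapitated 15 min later; plasma GH measured by rat GH enzyme immunoassay and expressed as ng/mL against the NIDDK-rGH-RP-2 standard.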

Row | Structure (SMILES) | Activity [1] | EC50 [2] | IC50 [3] | Kb [4] | Activity (Rattus norvegicus [5]) | Activity (Rattus norvegicus [6]) | Activity (Rattus norvegicus [7]) | Activity (Rattus norvegicus [8]) | Activity (Rattus norvegicus [9]) | Activity (Rattus norvegicus [10]) | Activity (Rattus norvegicus [11]) | Activity (Rattus norvegicus [12])
1 | COc1ccc(Cn2c(CCc3ccccc3)nnc2[C@@H](Cc2c[nH]c3ccccc23)NC(=O)[C@@H]2CCCNC2)cc1 | 89% | 0.036 µM |  |  |  |  |  |  |  |  |  | 
2 | Cc1ncccc1-n1c(CCc2ccccc2)nnc1[C@@H](Cc1c[nH]c2ccccc12)NC(=O)C1CCNCC1 | 78% |  | > 1 µM |  |  |  |  |  |  |  |  | 
3 | O=C(N[C@H](Cc1c[nH]c2ccccc12)c1nnc(CCc2c[nH]c3ccccc23)n1-c1ccccc1)C1CCNCC1 | 100% | 0.0023 µM |  |  |  |  |  |  |  |  |  | 
4 | CCc1ccc(Cn2c(CCc3ccccc3)nnc2[C@@H](Cc2c[nH]c3ccccc23)NC(=O)[C@H]2CCCNC2)cc1 | 11% |  | 0.13 µM |  |  |  |  |  |  |  |  | 
5 | COc1ccc(Cn2c(CCc3c[nH]c4ccccc34)nnc2[C@@H](Cc2c[nH]c3ccccc23)NC(=O)[C@H]2CCCCN2)cc1 | 0% |  |  | 0.008 µM | 0.04 g | 1.25 g | 0.06 g | 1.68 g |  |  |  | 
6 | COc1ccc(Cn2c(CCc3ccccc3)nnc2[C@@H](Cc2c[nH]c3ccccc23)NCCN)c(OC)c1 | 59% | 0.279 µM |  |  |  |  |  |  |  |  |  | 
7 | COc1ccc(Cn2c(CCc3ccccc3)nnc2[C@@H](Cc2c[nH]c3ccccc23)NC(=O)CN)cc1 | 0% |  |  |  | 0.01 g | 0.01 g | 0.04 g | 0.28 g | 0.63 g | 0.56 g | 0.36 g | 9.85 ng/mL
8 | COc1ccc(Cn2c(CCc3ccccc3)nnc2[C@@H](Cc2c[nH]c3ccccc23)NC(=O)[C@@H]2C[C@@H](O)CN2)cc1 | 87% |  | 0.173 µM |  | 0.01 g | 0.02 g | 0.01 g | 0.35 g |  |  |  | 
9 | COc1ccc(Cn2c(CCc3c[nH]c4ccccc34)nnc2[C@@H](Cc2c[nH]c3ccccc23)NC(=O)C(C)(C)N)cc1 | 9% |  |  | 0.004 µM |  |  |  |  |  |  |  | 
10 | CCc1ccc(-n2c(CCc3c[nH]c4ccccc34)nnc2[C@@H](Cc2c[nH]c3ccccc23)NC(=O)C2CCNCC2)cc1 | 100% | 0.015 µM | 0.096 µM |  |  |  |  |  |  |  |  | 
11 | O=C(N[C@H](Cc1c[nH]c2ccccc12)c1nnc(CCc2c[nH]c3ccccc23)n1Cc1ccccc1)[C@H]1CCCNC1 | 50% | 0.0099 µM | 0.013 µM |  | 0.52 g | 0.16 g | 0.6 g | 0.62 g |  |  |  | 
12 | CCc1ccc(-n2c(CCc3c[nH]c4ccccc34)nnc2[C@@H](Cc2c[nH]c3ccccc23)NC(=O)[C@@H]2CCCN2)cc1 | 5% |  | 0.35 µM |  |  |  |  |  |  |  |  | 
13 | COc1ccc(Cn2c(CCC3C=Nc4ccccc43)nnc2[C@@H](Cc2c[nH]c3ccccc23)NC(=O)CN)cc1 (stereo partly drawn) | 2% |  | 0.138 µM |  |  |  |  |  |  |  |  | 
14 | COc1ccc(Cn2c(CCc3ccccc3)nnc2[C@@H](Cc2c[nH]c3ccccc23)NC(=O)[C@H]2CCCCN2)cc1 | 7% |  |  |  | 0.01 g | 0.85 g | 0.01 g | 1.07 g |  |  |  | 6.09 ng/mL
15 | CCc1ccc(-n2c(CCc3c[nH]c4ccccc34)nnc2[C@@H](Cc2c[nH]c3ccccc23)NC(=O)CN)cc1 | 4% |  | > 1 µM |  |  |  |  |  |  |  |  | 
16 | NCC(=O)N[C@H](Cc1c[nH]c2ccccc12)c1nnc(CCc2ccccc2)n1-c1ccccc1 | 7% |  | > 1 µM |  |  |  |  |  |  |  |  | 
17 | COc1ccc(Cn2c(CCc3ccccc3)nnc2[C@@H](Cc2c[nH]c3ccccc23)NC(=O)CN)c(OC)c1 | 0% |  | 0.154 µM |  | 0.01 g | 1.26 g | 0.08 g | 1.48 g |  |  |  | 

Row | Structure (SMILES) | Activity [1] | EC50 [2] | IC50 [3] | Kb [4] | Activity (Rattus norvegicus [5]) | Activity (Rattus norvegicus [6]) | Activity (Rattus norvegicus [7]) | Activity (Rattus norvegicus [8]) | Activity (Rattus norvegicus [9]) | Activity (Rattus norvegicus [10]) | Activity (Rattus norvegicus [11]) | Activity (Rattus norvegicus [12])
18 | COc1ccc(Cn2c(CCc3c[nH]c4ccccc34)nnc2[C@@H](Cc2c[nH]c3ccccc23)NC(=O)[C@H]2CCCNC2)cc1 | 111% | 0.0025 µM |  |  | 0.01 g | 0.62 g | 0.06 g | 0.76 g |  |  |  | 
19 | COc1ccc(Cn2c(CCc3ccccc3)nnc2[C@@H](Cc2c[nH]c3ccccc23)NC(=O)C2CCCCN2)cc1 (single isomer, unassigned) | 3% |  |  |  | 0.01 g | 0.06 g | 0.01 g | 0.56 g |  |  |  | 
20 | COc1ccc(Cn2c(CCc3c[nH]c4ccccc34)nnc2[C@@H](Cc2c[nH]c3ccccc23)NC(=O)[C@H]2CCCNC2)c(OC)c1 | 48% | 0.0053 µM | 0.0065 µM |  | 0.01 g | 0.33 g | 0.01 g | 0.65 g |  |  |  | 
21 | CCc1ccc(Cn2c(CCc3ccccc3)nnc2[C@@H](Cc2c[nH]c3ccccc23)NC(=O)C2CCNCC2)cc1 | 101% | 0.0077 µM |  |  | 0.03 g | 1.4 g | 0.35 g | 1.66 g |  |  |  | 
22 | COc1ccc(Cn2c(CCc3c[nH]c4ccccc34)nnc2[C@@H](Cc2c[nH]c3ccccc23)NC(=O)[C@@H]2CCCN2)c(OC)c1 | 0% |  | 0.0056 µM | 0.011 µM |  |  |  |  |  |  |  | 
23 | O=C(N[C@H](Cc1c[nH]c2ccccc12)c1nnc(CCc2c[nH]c3ccccc23)n1Cc1ccccc1)C1CCNCC1 | 75% | 0.0054 µM | 0.024 µM |  | 0.01 g | 0.38 g | 0.11 g | 0.6 g |  |  |  | 
24 | COc1ccc(Cn2c(CCc3c[nH]c4ccccc34)nnc2[C@@H](Cc2c[nH]c3ccccc23)NC(=O)C2CCNCC2)cc1 | 93% | 0.003 µM |  |  | 0.01 g | 0.4 g | 0.37 g | 1.05 g |  |  |  | 
25 | COc1ccc(Cn2c(CCc3c[nH]c4ccccc34)nnc2[C@@H](Cc2c[nH]c3ccccc23)NC(=O)[C@@H]2CCCN2)cc1 | 2% |  |  | 0.006 µM | 0.05 g | 0.44 g | 0.2 g | 0.48 g |  |  |  | 
26 | CCc1ccc(Cn2c(CCc3ccccc3)nnc2[C@@H](Cc2c[nH]c3ccccc23)NC(=O)CN)cc1 | 0% |  | 0.759 µM |  | 0.01 g | 0.79 g | 0.03 g | 0.81 g |  |  |  | 
27 | COc1ccc(Cn2c(CCc3c[nH]c4ccccc34)nnc2[C@@H](Cc2c[nH]c3ccccc23)NC(=O)CN)c(OC)c1 | 0% |  |  | 0.027 µM | 0.01 g | 0.39 g | 0.01 g | 0.74 g |  |  |  | 
28 | CC(C)(N)C(=O)N[C@H](Cc1c[nH]c2ccccc12)c1nnc(CCc2c[nH]c3ccccc23)n1Cc1ccccc1 | 73% |  |  |  |  |  |  |  |  |  |  | 
29 | COc1ccc(Cn2c(CCc3ccccc3)nnc2[C@@H](Cc2c[nH]c3ccccc23)NC(=O)[C@@H]2CCCCN2)c(OC)c1 | 0% |  | 0.134 µM |  |  |  |  |  |  |  |  | 
30 | COc1ccc(Cn2c(CCc3ccccc3)nnc2[C@@H](Cc2c[nH]c3ccccc23)NC(=O)[C@H]2CCCNC2)cc1 | 20% |  |  | 0.01 µM |  |  |  |  |  |  |  | 
31 | COc1ccc(Cn2c(CCc3c[nH]c4ccccc34)nnc2[C@@H](Cc2c[nH]c3ccccc23)NC(=O)[C@H]2CCCN2)cc1 | 7% |  |  | 0.007 µM | 0.01 g | 0.05 g | 0.03 g | 0.36 g | 0.17 g | 0.15 g | 0.58 g | 
32 | COc1ccc(-n2c(CCc3ccccc3)nnc2[C@@H](Cc2c[nH]c3ccccc23)NC(=O)CN)c(OC)c1 | 27% |  | > 1 µM |  |  |  |  |  |  |  |  | 
33 | COc1ccc(Cn2c(CCc3c[nH]c4ccccc34)nnc2[C@@H](Cc2c[nH]c3ccccc23)NC(=O)C2CCNCC2)c(OC)c1 | 77% | 0.0006 µM |  |  | 0.01 g | 0.11 g | 0.01 g | 0.86 g |  |  |  | 
